Marks after values point to notes of the source that are not given here.
Assays:
[1] = tested on: mRNA translation in 4T1-526 cells; assay: Puromycin incorporation in 4T1-526 cells; assay type: cell-based; conditions: read-out: IC50 for inhibition of mRNA translation
eIF4A1 [2] = target: T1, eIF4A1 (Homo sapiens, UniProt P60842); assay type: binding; conditions: for RNA template selectivity of compound-induced eIF4A1 clamping: 10 µM, poly (AG)8 vs poly (UC)8 RNA
Outline: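 Clamping: 1 mM AMPPNP, ΔmP versus DMSO, n = 3 ±SD. Dissociation: complexes with 1 mM ATP, 30 min RT dark, then 1,000-fold excess unlabeled poly(AG)8, polarization over time; one-phase-decay half-life, 95% CI errors.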

[3] = delivered IV 1 mg/kg; cited from earlier work
4T1-526 cells = assay: Cell death of 4T1-526 cells; assay type: cell-based; conditions: 72h exposure at IC50 doses
[4] = Plasma protein binding, human; assay type: in vitro ADME
[5] = tested on: cap-dependent (FLuc) translation; assay: In vitro translation in Krebs-2 extracts with bicistronic reporter mRNA; assay type: biochemical; conditions: read-out: IC50 toward inhibition of FLuc synthesis from (CAG)-FF/HCV-IRES/Ren mRNA, n = 2 ±SD
4T1-526 mammary tumors = assay: 4T1-526 mammary fat pad tumor growth; assay type: in vivo, BALB/c mice
eIF4A1 [6] = target: T1, eIF4A1; assay: Differential scanning fluorimetry of eIF4A1; assay type: binding; conditions: eIF4A1 8 µM, compound 15 µM, 15 µM poly (AG)8, 1 mM AMPPNP
Outline: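 His6-eIF4A1 (E. coli BL21(DE3), Ni-NTA then Q-Sepharose) at 8 µM with 15 µM test compound or DMSO. Heated 37 to 75 °C at 1 °C/min; ΔT50 from the unfolding midpoint; n = 3 ±SD.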

[7] = Plasma protein binding, mouse; assay type: in vitro ADME
[8] = tested on: MDA-MB-231, 4T1, MRC-5 cells; assay: Western blot of c-MYC, cyclin D1 and PARP; assay type: cell-based; conditions: MDA-MB-231 or 4T1 cancer cells; MG-002, CR-1-31B 100 nM, DXR 0.5 µg/mL; 24 h

T1 sequence (P60842 whole entry): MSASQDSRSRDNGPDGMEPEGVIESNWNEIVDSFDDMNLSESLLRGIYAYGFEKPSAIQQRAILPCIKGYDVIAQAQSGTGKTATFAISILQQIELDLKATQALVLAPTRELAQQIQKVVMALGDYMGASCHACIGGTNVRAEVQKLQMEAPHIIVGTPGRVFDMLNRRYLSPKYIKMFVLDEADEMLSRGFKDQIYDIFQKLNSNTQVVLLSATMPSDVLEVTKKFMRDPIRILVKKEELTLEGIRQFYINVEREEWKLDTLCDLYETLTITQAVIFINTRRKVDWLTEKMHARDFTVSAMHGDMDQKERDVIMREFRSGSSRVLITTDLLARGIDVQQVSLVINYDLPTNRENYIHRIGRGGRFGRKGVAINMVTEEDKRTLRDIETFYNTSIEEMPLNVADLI

Row | SMILES | IC50 [1] | RNA template selectivity of compound-induced eIF4A1 clamping (eIF4A1 [2]) | half-life of complexes, fold less than those formed with MG-002 (eIF4A1 [2]; poly (AG) RNA) | T1/2 (h) [3] | cell death (4T1-526 cells) | Plasma protein binding (% bound) Human [4] | IC50 [5] | tumor growth after intraperitoneal or intravenous delivery (4T1-526 mammary tumors; intraperitoneal or intravenous delivery) | transition midpoint temperature shift (ΔT50) (eIF4A1 [6]) | Plasma protein binding (% bound) Mouse [7] | cleavage of PARP [8] | primary tumor response, monotherapy versus combination (4T1-526 mammary tumors; 0.5 mg/kg MG-002 PO, 2.5 mg/kg DXR IP, every 3 d)
1 | COc1cc2c(c(OC)n1)[C@]1(O)[C@H](O)[C@H](CN(C)C)[C@@H](c3ccccc3)[C@]1(c1ccc(C#N)cc1)O2 [eFT226] | ~8 nM | discriminated between poly (AG)8 and poly (UC)8 RNA templates | approximately 2.5 fold | 10.9^§ h | Significant cell death | 79.4 ± 0.3 % bound | 813 ± 91 nM | similarly delayed tumor growth | 7 °C | 73.4 ± 1.1 % bound | – | –
2 | CC(/C=C/C(C)=C/[C@@H]1Cc2nc(cs2)[C@@H](C)C[C@@H](N)CC(=O)O[C@@H](C)C/C(C)=C/C=C\C(=O)O1)=C\CN(C)C [PatA, pateamine A] | – | stabilized binding of eIF4A1 to both polypurine and polypyrimidine RNA templates | – | – | – | – | – | – | 10 °C | – | – | –
3 | COc1cccc2c1C(=O)c1c(O)c3c(c(O)c1C2=O)C[C@@](O)(C(=O)CO)C[C@@H]3O[C@H]1C[C@H](N)[C@H](O)[C@H](C)O1 [DXR, doxorubicin] | – | – | – | – | – | – | – | – | – | – | cleavage of PARP was observed | equally responsive
